In ChEMBL document CHEMBL1135607, “1-Benzyl-3-(5'-hydroxymethyl-2'-furyl)indazole (YC-1) derivatives as novel inhibitors against sodium nitroprusside-induced apoptosis” (2002) one finds Cell survival data, which are given here for 11 molecules.

The species named for the assay is Rattus norvegicus. In words: Effect on the survival of rat aortic smooth muscle cells. Type of assay: functional. Also on record: concentration or dose not given beside the values. Summed up:
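Rat aortic smooth muscle cells in culture, pretreated 30 min with test compound at 30 μM, then vehicle or sodium nitroprusside (1 mM) added for another 24 h. Viability read by MTT assay and TUNEL.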
On to `COC(=O)c1ccc(-c2nn(Cc3ccccc3)c3ccccc23)o1`, for which the Cell survival was determined as 78%. As for `COc1ccc2c(-c3ccc(CO)o3)nn(Cc3ccccc3)c2c1`, the figure is 84.5%; as for `COCc1ccc(-c2nn(Cc3ccccc3)c3ccccc23)o1`, 93.2%; as for `Cc1ccc(-c2nn(Cc3ccccc3)c3ccccc23)o1`, 31.1%. SODIUM NITROPRUSSIDE registered a Cell survival of 41.3%. `OCc1ccc(-c2nn(Cc3ccccc3)c3cc4c(cc23)OCO4)o1` yielded a Cell survival of 75.8%. The molecule `OCc1ccc(-c2nn(Cc3ccccc3)c3cc(F)ccc23)o1` showed a Cell survival of 83.3%. As for `CNCc1ccc(-c2nn(Cc3ccccc3)c3ccccc23)o1`, the figure is 57.2%; as for `OCc1ccc(-c2nn(Cc3ccccc3)c3ccccc23)o1`, 94.7%; as for `CCN(CC)Cc1ccc(-c2nn(Cc3ccccc3)c3ccccc23)o1`, 39.7%. As for `OCc1ccc(-c2nn(-c3ccccc3)c3ccccc23)o1`, the figure is 93.9%.
